From ChEMBL document CHEMBL1123568 (J Med Chem, 1987)
≈ marks a conversion by molar mass, not a printed value.

Experiments:
Assay type in all cases: functional
[1] = tested on: Acinetobacter; experiment: Antimicrobial activity against the acinetobacter sp. CMX 669 by 2-fold agar dilution method using brain-heart infusion agar.
[2] = tested on: Escherichia coli; experiment: Antimicrobial activity against the Escherichia coli H560 by 2-fold agar dilution method using brain-heart infusion agar.
Summary of the method: (§1)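 Read-out is the MIC, found by twofold agar dilution in brain-heart infusion agar. Strains were Escherichia coli H560, Staphylococcus aureus 45 and Staphylococcus aureus ATCC 6538 P.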

[3] = tested on: Escherichia coli; experiment: Antimicrobial activity against the Escherichia coli JUHL by 2-fold agar dilution method using brain-heart infusion agar.
[4] = tested on: Klebsiella aerogenes; experiment: Antimicrobial activity against the enterobacter aerogenes ATCC 13048 by 2-fold agar dilution method using brain-heart infusion agar.; conditions: ATCC 13048, Brain
[5] = tested on: Klebsiella pneumoniae; experiment: Antimicrobial activity against the klebsiella pneumoniae 8045 by 2-fold agar dilution method using brain-heart infusion agar.
[6] = tested on: Micrococcus luteus; experiment: Antimicrobial activity against the micrococcus luteus 9341 by 2-fold agar dilution method using brain-heart infusion agar.
[7] = tested on: Pseudomonas aeruginosa; experiment: Antimicrobial activity against the Pseudomonas aeruginosa K 799/61 by 2-fold agar dilution method using brain-heart infusion agar.
[8] = tested on: Pseudomonas aeruginosa; experiment: Antimicrobial activity against the Pseudomonas aeruginosa K 799/WT by 2-fold agar dilution method using brain-heart infusion agar.
[9] = tested on: Enterococcus faecium; experiment: Antimicrobial activity against the faecium ATCC 8043 by 2-fold agar dilution method using brain-heart infusion agar.; conditions: ATCC 8043, Brain
[10] = tested on: Staphylococcus aureus; experiment: Antimicrobial activity against the Staphylococcus aureus 45 by 2-fold agar dilution method using brain-heart infusion agar.; summary of the method: as §1
[11] = tested on: Staphylococcus aureus; experiment: Antimicrobial activity against the Staphylococcus aureus ATCC 6538 P by 2-fold agar dilution method using brain-heart infusion agar.; conditions: ATCC 6538, Brain; summary of the method: as §1
[12] = tested on: Staphylococcus epidermidis; experiment: Antimicrobial activity against the Staphylococcus epidermis 3519 by 2-fold agar dilution method using brain-heart infusion agar.
[13] = tested on: Streptococcus pyogenes; experiment: Antimicrobial activity against the streptococcus pyogenes 2548 by 2-fold agar dilution method using brain-heart infusion agar.
[14] = tested on: Streptococcus agalactiae; experiment: Antimicrobial activity against the streptococcus agalactiae CMX 508 by 2-fold agar dilution method using brain-heart infusion agar.
[15] = tested on: Streptococcus equinus; experiment: Antimicrobial activity against the streptococcus bovis A 5169 by 2-fold agar dilution method using brain-heart infusion agar.
[16] = tested on: Streptococcus pyogenes; experiment: Antimicrobial activity against the streptococcus pyogenes EES 61 by 2-fold agar dilution method using brain-heart infusion agar.

Compound | MIC [1] [µg/mL] | MIC [2] [µg/mL] | MIC [3] [µg/mL] | MIC [4] [µg/mL] | MIC [5] [µg/mL] | MIC [6] [µg/mL] | MIC [7] [µg/mL] | MIC [8] [µg/mL] | MIC [9] [µg/mL] | MIC [10] [µg/mL] | MIC [11] [µg/mL] | MIC [12] [µg/mL] | MIC [13] [µg/mL] | MIC [14] [µg/mL] | MIC [15] [µg/mL] | MIC [16] [µg/mL]
C[C@H]1COc2c(N3CCN(C)CC3)c(F)cc3c(=O)c(C(=O)O)cn1c23.C[C@H]1COc2c(N3CCN(C)CC3)c(F)cc3c(=O)c(C(=O)O)cn1c23.O [LEVOFLOXACIN] | 0.3 | 0.04 | 0.07 | 0.07 | < 0.04 | 1.21 | 0.07 | < 0.04 | 0.46 | 0.3 | 0.15 | 0.3 | 0.26 | 1.21 | 1.21 | 0.46
C[C@@H]1COc2c(N3CCN(C)CC3)c(F)cc3c(=O)c(C(=O)O)cn1c23 [DEXTROFLOXACINE] | 9.75 (≈ 27 µM) | 9.75 (≈ 27 µM) | 1.21 (≈ 3.35 µM) | 9.75 (≈ 27 µM) | 1.21 (≈ 3.35 µM) | > 9.75 | 1.21 (≈ 3.35 µM) | 9.75 (≈ 27 µM) | > 9.75 | 9.75 (≈ 27 µM) | 4.8 (≈ 13.3 µM) | 4.8 (≈ 13.3 µM) | > 9.75 | > 9.75 | > 9.75 | > 9.75
CC1COc2c(N3CCN(C)CC3)c(F)cc3c(=O)c(C(=O)O)cn1c23 (stereo not drawn) [OFLOXACIN] | 0.39 (≈ 1.08 µM) | 0.1 (≈ 0.277 µM) | 0.05 (≈ 0.138 µM) | 0.2 (≈ 0.553 µM) | 0.05 (≈ 0.138 µM) | 3.1 (≈ 8.58 µM) | 0.1 (≈ 0.277 µM) | 0.39 (≈ 1.08 µM) | 0.78 (≈ 2.16 µM) | 0.39 (≈ 1.08 µM) | 0.2 (≈ 0.553 µM) | 0.39 (≈ 1.08 µM) | 0.39 (≈ 1.08 µM) | 1.56 (≈ 4.32 µM) | 1.56 (≈ 4.32 µM) | 0.78 (≈ 2.16 µM)
